{
  "source": "ChEMBL document CHEMBL1156125",
  "about": "“Pentacycle derivatives as cannabinoid CB1 receptor ligands” (Bioorg Med Chem Lett, 2009)",
  "key": {"Cannabinoid receptor 1": {"target": "Cannabinoid receptor 1 (Rattus norvegicus, UniProt P20272)", "sequence (P20272 whole entry)": "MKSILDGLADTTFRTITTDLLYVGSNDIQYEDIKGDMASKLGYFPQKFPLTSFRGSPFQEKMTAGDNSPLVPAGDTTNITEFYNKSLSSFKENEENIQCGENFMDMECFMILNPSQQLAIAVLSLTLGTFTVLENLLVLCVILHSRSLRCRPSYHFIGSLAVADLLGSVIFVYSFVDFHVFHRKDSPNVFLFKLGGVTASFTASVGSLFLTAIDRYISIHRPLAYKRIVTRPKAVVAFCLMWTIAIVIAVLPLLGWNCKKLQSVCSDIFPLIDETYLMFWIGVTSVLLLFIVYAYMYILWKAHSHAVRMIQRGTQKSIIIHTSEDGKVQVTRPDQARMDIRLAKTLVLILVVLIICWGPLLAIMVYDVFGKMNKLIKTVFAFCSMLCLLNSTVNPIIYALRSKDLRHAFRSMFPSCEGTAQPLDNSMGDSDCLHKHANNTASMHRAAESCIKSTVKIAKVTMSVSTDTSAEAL", "test": "Displacement of [3H]CP-55940 from CB1 receptor in Sprague-Dawley rat cerebellar membrane", "set-up": "species or system Cerebellum", "method_in_brief": "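Pelleted membranes were incubated with 3 nM [3H]CP55,940, 0.5% fatty-acid-free BSA and a range of ligand concentrations for 1 h at 30 °C. Bound ligand was filtered on PEI-soaked GF/B and counted by scintillation; IC50 reported.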"}, "Cannabinoid receptor 2": {"target": "Cannabinoid receptor 2 (Homo sapiens, UniProt P34972)", "sequence (P34972 whole entry)": "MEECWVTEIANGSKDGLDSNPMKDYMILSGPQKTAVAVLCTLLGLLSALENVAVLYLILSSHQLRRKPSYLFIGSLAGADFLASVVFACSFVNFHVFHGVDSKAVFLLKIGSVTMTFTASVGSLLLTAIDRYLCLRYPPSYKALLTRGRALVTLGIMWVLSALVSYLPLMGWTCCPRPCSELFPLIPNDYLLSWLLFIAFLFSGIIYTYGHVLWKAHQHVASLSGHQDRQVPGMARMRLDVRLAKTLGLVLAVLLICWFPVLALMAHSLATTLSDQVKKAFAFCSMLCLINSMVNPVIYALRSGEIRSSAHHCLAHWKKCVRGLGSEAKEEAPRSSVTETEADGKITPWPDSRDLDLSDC", "test": "Displacement of [3H]WIN-552122 from human CB2 receptor expressed in CHOK1 cells", "type": "cell-based, CHO-K1", "method_in_brief": "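Membranes came from CHO K-1 cells transfected with human CB2 and were prepared in TME buffer (pH 7.4) with centrifugation at 48,000g. Competition used 3 nM [3H]WIN55,212-2 in TME with 0.5% fatty-acid-free BSA across a range of ligand concentrations, 1 h at 30 °C.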"}, "[1]": {"test": "Selectivity ratio of IC50 for human CB2 to IC50 for rat CB1", "method_in_brief": "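Competitive radioligand binding in TME buffer (50 mM Tris–HCl, 1 mM EDTA, 3 mM MgCl2, pH 7.4) with 0.5% fatty-acid-free BSA, 1 h at 30 °C. rCB1 used male Sprague-Dawley rat cerebellar membranes with 3 nM [3H]CP55,940. hCB2 used membranes from CHO K-1 cells transfected with human CB2, with 3 nM [3H]WIN55,212-2. Bound ligand was filtered and counted by scintillation. Ratio = hCB2 IC50 / rCB1 IC50.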"}, "[2]": {"test": "Cmax in rat at 5 mg/kg, po after 1.3 hrs", "type": "ADME, organism-based", "set-up": "dose 5 mg/kg, route oral", "conditions": "in vivo"}, "Rattus norvegicus": {"system": "Rattus norvegicus", "test": "Systemic clearance in rat at 5 mg/kg, po", "type": "ADME, organism-based", "set-up": "dose 5 mg/kg, route oral", "conditions": "in vivo"}, "[3]": {"test": "Elimination half life in rat at 5 mg/kg, po", "type": "ADME, organism-based", "set-up": "dose 5 mg/kg, route oral", "conditions": "in vivo, read-out: beta t1/2 (converted)"}, "[4]": {"test": "Oral bioavailability in rat at 5 mg/kg", "type": "ADME, organism-based", "conditions": "in vivo"}, "[5]": {"target": "Cannabinoid receptor 1 (Homo sapiens) (UniProt P21554)", "sequence (P21554 whole entry, looked up)": "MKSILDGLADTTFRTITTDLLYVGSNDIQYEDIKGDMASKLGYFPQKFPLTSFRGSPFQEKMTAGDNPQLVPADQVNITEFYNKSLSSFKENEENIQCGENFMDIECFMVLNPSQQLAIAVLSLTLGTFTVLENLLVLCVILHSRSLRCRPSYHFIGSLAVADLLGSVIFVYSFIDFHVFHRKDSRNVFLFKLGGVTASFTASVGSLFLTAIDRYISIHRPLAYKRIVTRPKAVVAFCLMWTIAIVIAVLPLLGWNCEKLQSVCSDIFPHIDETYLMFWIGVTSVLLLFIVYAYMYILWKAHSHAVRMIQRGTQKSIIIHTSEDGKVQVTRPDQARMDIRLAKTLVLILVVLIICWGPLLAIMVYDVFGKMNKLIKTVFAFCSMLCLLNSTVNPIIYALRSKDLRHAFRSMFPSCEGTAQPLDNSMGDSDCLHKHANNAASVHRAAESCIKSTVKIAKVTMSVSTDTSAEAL", "test": "Binding affinity to human CB1 receptor expressed in CHO cells by luciferase reporter gene assay"}},
  "data": [
    {"smiles": "Cc1nnc(-c2c(-c3nnc(C4(C(F)(F)F)CC4)s3)nn(-c3ccc(Cl)cc3Cl)c2-c2ccc(Cl)cc2)o1", "values": [
      {"measurement": "IC50", "setting": "Cannabinoid receptor 1", "value": 26.9, "unit": "nM"}
    ]},
    {"smiles": "Cc1nnc(-c2c(-c3nnc(C4(C(F)(F)F)CC4)s3)nn(-c3ccc(Cl)cc3Cl)c2-c2ccc(Cl)cc2)s1", "values": [
      {"measurement": "IC50", "setting": "Cannabinoid receptor 1", "value": 7.39, "unit": "nM"}
    ]},
    {"smiles": "Cc1nnc(-c2c(-c3nnc(C(C)(C)C)s3)nn(-c3ccc(Cl)cc3Cl)c2-c2ccc(Br)cc2)o1", "values": [
      {"measurement": "IC50", "setting": "Cannabinoid receptor 1", "value": 4.93, "unit": "nM"}
    ]},
    {"smiles": "Cc1nnc(-c2c(-c3nnc(C4(C(F)(F)F)CC4)o3)nn(-c3ccc(Cl)cc3Cl)c2-c2ccc(Cl)cc2)o1", "values": [
      {"measurement": "IC50", "setting": "Cannabinoid receptor 1", "value": 14.7, "unit": "nM"}
    ]},
    {"smiles": "Cc1nnc(-c2c(-c3nnc(C4(C(F)(F)F)CC4)o3)nn(-c3ccc(Cl)cc3Cl)c2-c2ccc(Cl)cc2)s1", "values": [
      {"measurement": "IC50", "setting": "Cannabinoid receptor 1", "value": 4.14, "unit": "nM"}
    ]},
    {"smiles": "Cc1nnc(-c2c(-c3nnc(C(C)(C)C)o3)nn(-c3ccc(Cl)cc3Cl)c2-c2ccc(Cl)cc2)s1", "values": [
      {"measurement": "IC50", "setting": "Cannabinoid receptor 1", "value": 2.83, "unit": "nM"}
    ]},
    {"smiles": "Cc1nnc(-c2c(-c3nnc(C4(C(F)(F)F)CC4)s3)nn(-c3ccc(Cl)cc3Cl)c2-c2ccc(Br)cc2)o1", "values": [
      {"measurement": "IC50", "setting": "Cannabinoid receptor 1", "value": 4.86, "unit": "nM"}
    ]},
    {"smiles": "Cc1nnc(-c2c(-c3nnc(C(C)(C)C)o3)nn(-c3ccc(Cl)cc3Cl)c2-c2ccc(Br)cc2)s1", "values": [
      {"measurement": "IC50", "setting": "Cannabinoid receptor 1", "value": 3.69, "unit": "nM"}
    ]},
    {"smiles": "Cc1nnc(-c2c(-c3nnc(C4(C(F)(F)F)CC4)o3)nn(-c3ccc(Cl)cc3Cl)c2-c2ccc(Br)cc2)s1", "values": [
      {"measurement": "IC50", "setting": "Cannabinoid receptor 1", "value": 1.72, "unit": "nM"},
      {"measurement": "IC50", "setting": "Cannabinoid receptor 2", "value": 245, "unit": "nM"},
      {"measurement": "Ratio IC50", "setting": "[1]", "value": 142},
      {"measurement": "Cmax", "setting": "[2]", "value": 30, "unit": "ng/mL"},
      {"measurement": "clearance", "setting": "Rattus norvegicus", "value": 12.6, "unit": "mL/min/kg"},
      {"measurement": "half-life", "setting": "[3]", "value": 18.4, "unit": "h"},
      {"measurement": "bioavailability", "setting": "[4]", "value": 7.2, "unit": "%"},
      {"measurement": "IC50", "setting": "[5]", "value": 38.5, "unit": "nM"}
    ]},
    {"smiles": "Cc1nnc(-c2c(-c3nnc(C4(c5ccc(Cl)cc5)CC4)o3)nn(-c3ccc(Cl)cc3Cl)c2-c2ccc(Cl)cc2)o1", "values": [
      {"measurement": "IC50", "setting": "Cannabinoid receptor 1", "value": 3.93, "unit": "nM"}
    ]},
    {"smiles": "Cc1nnc(-c2c(-c3nnc(C4(c5ccc(Cl)cc5)CC4)s3)nn(-c3ccc(Cl)cc3Cl)c2-c2ccc(Cl)cc2)o1", "values": [
      {"measurement": "IC50", "setting": "Cannabinoid receptor 1", "value": 3.23, "unit": "nM"}
    ]},
    {"smiles": "Cc1nnc(-c2c(-c3nnc(C(C)(C)C)o3)nn(-c3ccc(Cl)cc3Cl)c2-c2ccc(Cl)cc2)o1", "values": [
      {"measurement": "IC50", "setting": "Cannabinoid receptor 1", "value": 6.47, "unit": "nM"}
    ]},
    {"smiles": "Cc1nnc(-c2c(-c3nnc(C4(C(F)(F)F)CC4)s3)nn(-c3ccc(Cl)cc3Cl)c2-c2ccc(Br)cc2)s1", "values": [
      {"measurement": "IC50", "setting": "Cannabinoid receptor 1", "value": 4.21, "unit": "nM"}
    ]},
    {"smiles": "Cc1nnc(-c2c(-c3nnc(C4(c5ccc(Cl)cc5)CC4)o3)nn(-c3ccc(Cl)cc3Cl)c2-c2ccc(Br)cc2)o1", "values": [
      {"measurement": "IC50", "setting": "Cannabinoid receptor 1", "value": 4.91, "unit": "nM"}
    ]},
    {"smiles": "Cc1nnc(-c2c(-c3nnc(C(C)(C)C)s3)nn(-c3ccc(Cl)cc3Cl)c2-c2ccc(Br)cc2)s1", "values": [
      {"measurement": "IC50", "setting": "Cannabinoid receptor 1", "value": 2.56, "unit": "nM"},
      {"measurement": "IC50", "setting": "Cannabinoid receptor 2", "value": 427, "unit": "nM"},
      {"measurement": "Ratio IC50", "setting": "[1]", "value": 167}
    ]},
    {"smiles": "Cc1nnc(-c2c(-c3nnc(C4(c5ccc(Cl)cc5)CC4)o3)nn(-c3ccc(Cl)cc3Cl)c2-c2ccc(Br)cc2)s1", "values": [
      {"measurement": "IC50", "setting": "Cannabinoid receptor 1", "value": 2.13, "unit": "nM"}
    ]},
    {"smiles": "Cc1nnc(-c2c(-c3nnc(C4(c5ccc(Cl)cc5)CC4)s3)nn(-c3ccc(Cl)cc3Cl)c2-c2ccc(Br)cc2)o1", "values": [
      {"measurement": "IC50", "setting": "Cannabinoid receptor 1", "value": 4.44, "unit": "nM"}
    ]},
    {"smiles": "Cc1nnc(-c2c(-c3nnc(C4(c5ccc(Cl)cc5)CC4)s3)nn(-c3ccc(Cl)cc3Cl)c2-c2ccc(Cl)cc2)s1", "values": [
      {"measurement": "IC50", "setting": "Cannabinoid receptor 1", "value": 3.03, "unit": "nM"}
    ]},
    {"smiles": "Cc1nnc(-c2c(-c3nnc(C4(c5ccc(Cl)cc5)CC4)o3)nn(-c3ccc(Cl)cc3Cl)c2-c2ccc(Cl)cc2)s1", "values": [
      {"measurement": "IC50", "setting": "Cannabinoid receptor 1", "value": 10.3, "unit": "nM"}
    ]},
    {"smiles": "Cc1nnc(-c2c(-c3nnc(C4(C(F)(F)F)CC4)o3)nn(-c3ccc(Cl)cc3Cl)c2-c2ccc(Br)cc2)o1", "values": [
      {"measurement": "IC50", "setting": "Cannabinoid receptor 1", "value": 4.7, "unit": "nM"}
    ]},
    {"smiles": "Cc1nnc(-c2c(-c3nnc(C4(c5ccc(Cl)cc5)CC4)s3)nn(-c3ccc(Cl)cc3Cl)c2-c2ccc(Br)cc2)s1", "values": [
      {"measurement": "IC50", "setting": "Cannabinoid receptor 1", "value": 3.7, "unit": "nM"},
      {"measurement": "IC50", "setting": "Cannabinoid receptor 2", "value": "> 10000", "unit": "nM"},
      {"measurement": "Ratio IC50", "setting": "[1]", "value": "> 2700"}
    ]},
    {"smiles": "Cc1nnc(-c2c(-c3nnc(C(C)(C)C)o3)nn(-c3ccc(Cl)cc3Cl)c2-c2ccc(Br)cc2)o1", "values": [
      {"measurement": "IC50", "setting": "Cannabinoid receptor 1", "value": 2.56, "unit": "nM"},
      {"measurement": "IC50", "setting": "Cannabinoid receptor 2", "value": 414, "unit": "nM"},
      {"measurement": "Ratio IC50", "setting": "[1]", "value": 162}
    ]}
  ]
}
